Target: T1, GANAB (Homo sapiens, UniProt Q14697)
T1 sequence (Q14697 29-944): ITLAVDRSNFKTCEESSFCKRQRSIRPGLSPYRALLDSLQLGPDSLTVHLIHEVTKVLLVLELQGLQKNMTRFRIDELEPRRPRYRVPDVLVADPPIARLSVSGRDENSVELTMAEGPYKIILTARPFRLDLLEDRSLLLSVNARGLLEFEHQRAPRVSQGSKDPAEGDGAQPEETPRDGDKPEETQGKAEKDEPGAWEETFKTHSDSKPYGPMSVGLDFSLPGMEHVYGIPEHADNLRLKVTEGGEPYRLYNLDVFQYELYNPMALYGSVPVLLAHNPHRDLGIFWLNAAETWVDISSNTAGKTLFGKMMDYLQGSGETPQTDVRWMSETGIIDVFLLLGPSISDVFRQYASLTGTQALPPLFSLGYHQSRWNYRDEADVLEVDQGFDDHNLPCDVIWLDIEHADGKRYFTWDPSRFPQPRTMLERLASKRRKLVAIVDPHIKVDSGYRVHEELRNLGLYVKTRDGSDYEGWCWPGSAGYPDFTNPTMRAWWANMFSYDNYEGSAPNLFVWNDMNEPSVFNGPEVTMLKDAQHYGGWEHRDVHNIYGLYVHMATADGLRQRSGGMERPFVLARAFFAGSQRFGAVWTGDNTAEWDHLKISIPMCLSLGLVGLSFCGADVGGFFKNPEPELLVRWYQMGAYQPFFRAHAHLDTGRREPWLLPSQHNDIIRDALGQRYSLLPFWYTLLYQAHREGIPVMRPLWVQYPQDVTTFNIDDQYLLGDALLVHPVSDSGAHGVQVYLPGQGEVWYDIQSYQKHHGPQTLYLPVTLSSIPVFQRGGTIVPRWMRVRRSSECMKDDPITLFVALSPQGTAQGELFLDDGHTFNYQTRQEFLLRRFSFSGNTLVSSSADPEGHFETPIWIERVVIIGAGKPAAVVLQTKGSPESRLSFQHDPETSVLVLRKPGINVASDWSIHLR
T1 sequence (P14314 15-528 partner): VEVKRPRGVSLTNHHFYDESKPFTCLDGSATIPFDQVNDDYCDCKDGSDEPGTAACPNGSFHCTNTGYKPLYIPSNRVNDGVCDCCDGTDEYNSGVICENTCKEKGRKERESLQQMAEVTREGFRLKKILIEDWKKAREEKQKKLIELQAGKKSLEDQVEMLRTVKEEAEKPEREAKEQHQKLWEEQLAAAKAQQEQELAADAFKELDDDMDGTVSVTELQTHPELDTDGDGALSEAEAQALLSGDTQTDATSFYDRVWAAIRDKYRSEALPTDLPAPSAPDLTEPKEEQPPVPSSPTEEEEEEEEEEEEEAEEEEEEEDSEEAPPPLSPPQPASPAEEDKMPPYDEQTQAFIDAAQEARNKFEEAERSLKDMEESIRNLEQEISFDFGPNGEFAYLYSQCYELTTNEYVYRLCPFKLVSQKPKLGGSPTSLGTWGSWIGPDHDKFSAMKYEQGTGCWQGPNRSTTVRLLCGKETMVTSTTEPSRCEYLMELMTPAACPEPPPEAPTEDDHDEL
Assay: Competitive ABPP against probe 13 in fibroblast lysates, pH 7
Assay type: biochemical
Details: pH 7, preincubation 15, 30 or 60 min
Outline: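 Human normal dermal fibroblast homogenate (17.6 μg total protein) in 150 mM McIlvaine buffer for 5 min on ice, at pH 4 for GAA and pH 7 for GANAB. Exposed to test compound for 15, 30 or 60 min at 37 °C, then labeled with Cy5 aziridine probe 13 for 30 min at 37 °C. Denatured at 98 °C, 10% SDS–PAGE, Cy5 in-gel fluorescence scan.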

inhibition of probe 13 labeling of GANAB: time dependent inhibition
SMILES: O=S1(=O)O[C@@H]2[C@H](O)[C@@H](O)[C@H](O)[C@@H](CO)[C@@H]2O1 [Compound 5, 1,6-epi-cyclophellitol cyclosulfate]

Reference: article PMC5532717 (ACS Central Science, 2017)
